KCNQ1 act = potentiators or activators of human KCNQ1 potassium channel | CHO-K1 KCNQ1, thallium flux FluxOR fluorescence; active compounds read high | B-score at 10 µM | hit rate 0.35% among 310,000;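 active means fluorescence ratio B-score, a plate-corrected score, at least three library SD, with initial intensity B-score within 5 SD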
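Material: CHO-K1 cells stably expressing KCNQ1. Medium: assay buffer for compound exposure, DMSO matched across wells. Reagent: K+/Tl+ depolarizing stimulus. Compound dosing: single-concentration screen. Times: 37 °C overnight plating, 90-min dark dye load, 20-min compound pretreatment. Technique: FluxOR Tl+ flux fluorescence.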
KCNK3 block = human KCNK3 channel inhibition, primary screen; B-score at 10 µM; AID 602410; hit rate 0.84% among 340,000; CHO-KCNK3 thallium flux, FluxOR fluorescence; active compounds read low; O14649;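 active means B-score under library mean minus 4 SD, starting fluorescence ratio at most library mean plus 5 SD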;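 further: more negative B-score means stronger inhibition of thallium flux through KCNK3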
KCNQ1 inh = blocks the human KCNQ1 potassium channel; P51787; CHO-K1 KCNQ1, FluxOR thallium flux fluorescence; active compounds read high; B-score at 10 µM; hit rate 1.3% among 310,000; AID 2642;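 active means compounds whose thallium flux B-score, printed positive for inhibition, exceeds three library SD while starting fluorescence stays within three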;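 further: channel opened by potassium depolarization with thallium stimulus after 20 min compound exposure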
Kir21 block = blocks the mouse Kir2.1 inward-rectifier potassium channel | P35561 | HEK293-Kir2.1, FluxOR thallium flux fluorescence; active compounds read low | B-score at 10 µM | hit rate 0.85% among 310,000 | AID 1672;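 active means fluorescence ratio B-score at or below minus 3 SD of library scores, with starting-brightness B-score within 2 SD, cut at about -4.2 in these data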;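 further: channel flux triggered by added potassium and thallium sulfate stimulus; B-score of peak minus minimum fluorescence over baseline after thallium stimulus; more negative B-score means stronger Kir2.1 block with less thallium influx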
hERG protect = hERG (human) protection from proarrhythmic block | Q12809 | CHO-hERG, FluxOR thallium flux, dofetilide IC70 present | activation (rescue from dofetilide block), less the hit threshold, % at 10 µM | hit rate 0.51% among 310,000 | AID 1511;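 active means activation above the mean of controls blocked by dofetilide plus 5 SD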;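 further: thallium influx through hERG after potassium depolarization seen as dye fluorescence rise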
Target sequence (Q12809 whole entry, looked up): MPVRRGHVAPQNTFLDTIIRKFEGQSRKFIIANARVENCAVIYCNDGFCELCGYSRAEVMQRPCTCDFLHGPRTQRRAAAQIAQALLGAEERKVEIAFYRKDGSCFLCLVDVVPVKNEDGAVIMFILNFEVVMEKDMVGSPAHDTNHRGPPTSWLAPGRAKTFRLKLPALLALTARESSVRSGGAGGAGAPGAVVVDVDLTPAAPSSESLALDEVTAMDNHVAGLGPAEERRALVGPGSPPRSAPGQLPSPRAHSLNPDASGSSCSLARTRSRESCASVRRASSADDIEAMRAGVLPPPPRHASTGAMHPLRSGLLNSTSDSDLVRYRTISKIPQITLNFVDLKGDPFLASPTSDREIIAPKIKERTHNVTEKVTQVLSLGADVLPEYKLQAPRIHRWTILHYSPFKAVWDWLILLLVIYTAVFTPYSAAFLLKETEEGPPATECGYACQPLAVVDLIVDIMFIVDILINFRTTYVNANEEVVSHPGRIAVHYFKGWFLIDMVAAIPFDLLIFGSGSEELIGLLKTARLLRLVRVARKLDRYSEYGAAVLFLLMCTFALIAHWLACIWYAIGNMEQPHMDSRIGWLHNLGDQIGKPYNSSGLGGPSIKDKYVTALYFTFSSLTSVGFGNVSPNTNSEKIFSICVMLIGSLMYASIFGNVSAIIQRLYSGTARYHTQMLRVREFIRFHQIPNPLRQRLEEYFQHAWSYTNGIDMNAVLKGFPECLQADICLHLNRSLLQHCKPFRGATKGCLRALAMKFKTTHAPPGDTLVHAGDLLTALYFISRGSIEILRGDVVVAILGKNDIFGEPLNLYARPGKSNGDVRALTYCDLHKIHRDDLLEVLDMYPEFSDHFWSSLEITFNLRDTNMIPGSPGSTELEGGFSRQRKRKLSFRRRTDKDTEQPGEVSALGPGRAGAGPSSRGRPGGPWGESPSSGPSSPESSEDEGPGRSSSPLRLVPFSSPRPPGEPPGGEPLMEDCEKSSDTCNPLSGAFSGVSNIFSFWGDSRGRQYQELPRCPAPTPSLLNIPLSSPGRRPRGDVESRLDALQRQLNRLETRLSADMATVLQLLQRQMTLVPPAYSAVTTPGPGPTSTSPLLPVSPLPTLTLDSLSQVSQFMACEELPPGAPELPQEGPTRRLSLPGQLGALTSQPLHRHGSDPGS
KCNK9 inh = human KCNK9 channel inhibition; Q9NPC2; HEK293 KCNK9, FluxOR thallium flux fluorescence; active compounds read low; B-score at 10 µM; hit rate 1.2% among 310,000;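 active means ratio B-score over 3 SD below the library mean, with starting fluorescence within 5 SD of its mean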;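 further: negative B-score means less thallium flux so channel inhibition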
KCNK9 block conf = human KCNK9 inhibitor confirmation. AID 492992. HEK293 KCNK9 cells, FluxOR thallium flux fluorescence. shares compounds with KCNK9 inh. hit rate 43% among 4,900. inhibition, % at 10 µM;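 active means thallium signal inhibited by more than 5 SD of the compound-free buffer control wells, on both duplicate plates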
Kir2-1 spec = selectivity of KCNK9 modulators against mouse Kir2.1; Kir2.1 cells, FluxOR thallium flux fluorescence; shares compounds with KCNK9 inh; hit rate 4% among 4,900; inhibition, % at 10 µM;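 active means thallium signal drop more than 5 SD beyond the mean of the no-compound control wells, seen in both duplicate plates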;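 further: signal is fluorescence rise after thallium addition divided by baseline fluorescence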
KCNK9 uninduced = non-induced cell nonspecific activity of KCNK9 modulators | non-induced KCNK9-HEK293, FluxOR thallium flux | AID 492997 | shares compounds with KCNK9 inh | hit rate 40% among 4,900 | inhibition, % at 10 µM;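 active means thallium signal drop beyond 5 SD of the untreated control mean, on both duplicate plates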
Large screens that a line does not name were inactive (follow-up assays come after a bar, where shown). In the library only some 3.7% were active in any assay of this set; here they are far more common.

Cc1ccccc1N1CCN(Cc2cccc(C(=O)O)c2)CC1	none
Fc1ccc(-[n+]2nc(Nc3ccccc3)sc2-c2c3ccccc3cc3ccccc23)cc1	KCNQ1 inh 11, KCNK9 inh -12 | KCNK9 block conf 34% | Kir2-1 spec inactive | KCNK9 uninduced inactive
O=C(Nc1ccncc1)c1c(F)c(F)c(F)c(F)c1F	KCNK9 inh -11 | KCNK9 block conf 36% | Kir2-1 spec inactive | KCNK9 uninduced 28%
CN(CCCC1CCCC1)C(=O)c1cc(COc2c(F)cccc2F)on1	none | KCNK9 block conf inactive | Kir2-1 spec inactive | KCNK9 uninduced 22%
COc1ccc(-c2csc(N(CC3CCCO3)C(=O)c3ccc(C)cc3)n2)cc1 (stereo unspecified)	none
CSc1ccc(/C=N/N2CCN(Cc3ccc(C)cc3C)CC2)cc1	none | KCNK9 block conf inactive | Kir2-1 spec inactive | KCNK9 uninduced inactive
CC1CC1C(=O)OCC(=O)Nc1cccc([N+](=O)[O-])c1 (stereo unspecified)	none
O=C(CS(=O)(=O)c1ccccc1)Nc1nccs1	none
CC(Oc1ccc(Br)cc1)C(=O)NCc1ccccn1 (stereo unspecified)	none
COc1ccccc1C(=O)NCCC(=O)NCC(c1ccccc1)N(C)C (stereo unspecified)	none
CC(C)NC(C(=O)Nc1cc(Cl)cc(Cl)c1)c1ccccc1 (stereo unspecified)	KCNK9 inh -9.3 | KCNK9 block conf 34% | Kir2-1 spec inactive | KCNK9 uninduced 25%
Cc1ccc(CN2CCSc3ccc(C(=O)NC4CCCC4)cc32)cc1	KCNK9 inh -11 | KCNK9 block conf 52.5% | Kir2-1 spec inactive | KCNK9 uninduced 31.0%
CCS(=O)(=O)C1=NN2C(=N)/C(=C\c3ccc(SCc4ccco4)o3)C(=O)N=C2S1	none
CC(C)On1c(SCC(=O)N(C)C)nc2ccccc2c1=O	none (no result: KCNK3 block)
COC(=O)c1sc(NC(=O)COc2ccc(OC)cc2)nc1C	none
Cc1nc(N2CCC(C)CC2)c2nnn(Cc3ccccc3)c2n1	none | KCNK9 block conf inactive | Kir2-1 spec inactive | KCNK9 uninduced inactive
CC(C)(C)NC(=S)NC(=O)C12CC3CCC(CC(C3)C1)C2	none | KCNK9 block conf inactive | Kir2-1 spec inactive | KCNK9 uninduced inactive
c1ccc(COC2CCCN(Cc3nc(Cc4ccccc4)no3)C2)cc1 (stereo unspecified)	none | KCNK9 block conf inactive | Kir2-1 spec inactive | KCNK9 uninduced inactive
O=C(NNC(=S)Nc1ccc(Cl)c(Cl)c1)c1ccccn1	none | KCNK9 block conf inactive | Kir2-1 spec inactive | KCNK9 uninduced inactive
CCCOC(=O)Cn1cnc2scc(-c3ccc(C)cc3)c2c1=O	none | KCNK9 block conf inactive | Kir2-1 spec inactive | KCNK9 uninduced inactive
CCOC(=O)c1sc(NC(=O)CSc2n[nH]c(-c3ccncc3)n2)c(C#N)c1C	none
O=C(c1cc2cc(F)ccc2[nH]1)N1CCN(c2cccc(Cl)c2)CC1	none | KCNK9 block conf inactive | Kir2-1 spec inactive | KCNK9 uninduced inactive
COc1ccc(C2/C(=C(\O)c3ccc4c(c3)CC(C)O4)C(=O)C(=O)N2Cc2cccnc2)c(OC)c1 (stereo unspecified)	none
COc1cccc(NC(=O)c2cccc(N3C(=O)C4C5C=CC(C5)C4C3=O)c2)c1 (stereo unspecified)	none
CCN(CC)C(=O)CN1C(=O)NC2(CCc3ccccc3C2)C1=O (stereo unspecified)	none
CN(CC(=O)Nc1cccc(Cl)c1)S(=O)(=O)c1ccc2c(c1)n(C)c(=O)c(=O)n2C	none
CCCN(C(=O)C1CCN(S(=O)(=O)c2ccc(OC)c(OC)c2)CC1)C1CCS(=O)(=O)C1 (stereo unspecified)	none
COc1ccccc1NS(=O)(=O)c1ccc2oc(SCc3ccc(F)cc3)nc2c1	none
COc1ccccc1C(=O)OCC(=O)NC1CCCC1	none
CCN(CC)S(=O)(=O)c1cc(NC(=O)C(C)N(C)CC(=O)Nc2c(C)cccc2C)ccc1C (stereo unspecified)	KCNK9 inh -10 | KCNK9 block conf 52% | Kir2-1 spec inactive | KCNK9 uninduced 36%
CCOC(=O)c1c(NC(=O)CN2CCN(C(=O)c3ccco3)CC2)sc(C)c1C	none
COc1cccc(C2Oc3ccccc3C3CC(c4cccs4)=NN32)c1 (stereo unspecified)	KCNK9 inh -12 | KCNK9 block conf 60% | Kir2-1 spec inactive | KCNK9 uninduced inactive
Cc1ccc(OCCCCN2CCCCC2)c(C)c1	none
Cc1ccc2oc(=O)c3cc(C(=O)N4CCN(C(=O)c5ccco5)CC4)sc3c2c1	none (no result: KCNK3 block)
CN(Cc1ccc(F)cc1)C(=O)c1cccc(S(=O)(=O)N2CCN(Cc3ccccc3)CC2)c1	none
CCN1CCCc2cc(CN(CCN3CCOCC3)C(=O)Nc3ccc(C)c(C)c3)ccc21	none | KCNK9 block conf inactive | Kir2-1 spec inactive | KCNK9 uninduced inactive
COC(=O)c1ccc(CN(c2ccccn2)S(=O)(=O)c2ccccc2)cc1	none
Cc1ccc(SCCC(=O)NCCSCc2ccccc2C)cc1	none | KCNK9 block conf inactive | Kir2-1 spec inactive | KCNK9 uninduced inactive
O=C(Nc1nnc(C2CC2)s1)c1cc(-c2ccccc2)nn1-c1ccccc1	KCNK9 inh -9.42 | KCNK9 block conf 29.5% | Kir2-1 spec inactive | KCNK9 uninduced inactive
CC(C)c1ccc(C2C3=C(COC3=O)Nc3cc4c(cc32)OCO4)cc1 (stereo unspecified)	KCNK9 inh -9.4 | KCNK9 block conf inactive | Kir2-1 spec inactive | KCNK9 uninduced inactive
OCC1(Cc2cccc(Cl)c2)CCCN(Cc2sc(N3CCCC3)nc2Cl)C1 (stereo unspecified)	none | KCNK9 block conf inactive | Kir2-1 spec inactive | KCNK9 uninduced inactive
O=C(Cn1cc(S(=O)(=O)Cc2ccc([N+](=O)[O-])cc2)c2ccccc21)N1CCOCC1	none
CCOc1ccccc1N(CC(=O)N1CCCCCC1)S(C)(=O)=O	none
COc1ccc(C(=O)Nn2c(C)nc3ccccc3c2=O)cc1	none
CCN(CC)c1ccc(/C=N/N2CCN(Cc3ccccc3Cl)CC2)cc1	KCNQ1 inh 6 | KCNK9 block conf inactive | Kir2-1 spec inactive | KCNK9 uninduced inactive
C=CCc1cc(Cl)ccc1OCCN(C)C	none
COc1cccc(CCNC(=O)c2cc(COc3c(F)cccc3F)on2)c1	none | KCNK9 block conf inactive | Kir2-1 spec inactive | KCNK9 uninduced inactive
COc1ccc(CSC(=N)N)cc1[N+](=O)[O-]	none
O=[n+]1c2c(n([O-])c3cc(F)c(N4CCCC4)cc31)CCC2	none

Assay outcomes deposited in PubChem BioAssay by Johns Hopkins Ion Channel Center.
